Measured values taken from ChEMBL document CHEMBL4837214, “Design, synthesis, and biological evaluation of novel tetrahydroprotoberberine derivatives to reduce SREBPs expression for the treatment of hyperlipidemia” (Eur J Med Chem, 2021).
Activity calls are given as the source filed them. The calls are words filed in the database; no cut-off is given here.

Columns and labels:
[1] = tested on: HepG2; test: Down regulation of intracellular TC level in human HepG2 cells at 10 uM measured after 24 hrs; type: functional, cell-based
Procedure, shortened: (§1)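 HepG2 cells grown in six-well plates and exposed 24 h to compound at […]. Cells collected in PBS and sonicated (5 s on, 10 s off, 60 s total). Total cholesterol or triglyceride measured with a colorimetric determination kit.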

[2] = tested on: HepG2; test: Down regulation of intracellular TG level in human HepG2 cells at 10 uM measured after 24 hrs; type: functional, cell-based; procedure, shortened: as §1
[3] = Toxicity in C57BL/6J mouse assessed as reduction in liver weight at 170 to 340 mg/kg, po measured every week for 6 weeks; type: organism-based; settings: in vivo, 1008 h, dose 170-340 mg/kg
Procedure, shortened: (§2)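 Male C57BL/6J mice, six weeks old, fed a 45%-fat diet (HFD) for 15 weeks; chow-fed mice served as controls. Obese mice were randomized to vehicle (0.1% w/v CMC-Na) or 170 or 340 mg/kg, gavaged daily for 6 weeks while diet continued. Body weight, food intake, organ weights, serum lipids, tissue histology (H&E, Oil red O), liver SREBP blots and liver qPCR followed.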

[4] = tested on: HepG2; test: Down regulation of precursor and mature forms of SREBP-1 protein expression in human HepG2 cells after 24 hrs by Western blotting analysis; type: functional, cell-based; settings: dose 5-80 µM
Procedure, shortened: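 HepG2 cells treated 24 h at the indicated doses and lysed in RIPA buffer with protease inhibitors; protein quantified by BCA. Lysates run on 10% SDS-PAGE and blotted to nitrocellulose. After 5% milk block, primary antibody applied overnight at 4 °C and secondary 1 h at room temperature. β-actin served as loading reference.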

[5] = tested on: HepG2; test: Down regulation of LDLR gene expression in human HepG2 cells by qRT-PCR analysis; type: functional, cell-based
[6] = molecular target: T1, Sterol regulatory element-binding protein 1 (Homo sapiens) (UniProt P36956); test: Induction of SREBP degradation expressed in human HEK293T cells assessed as increase in SREBP ubiquitination at 10 uM after 24 hrs by Western blot analysis; type: cell-based
T1 sequence (whole entry): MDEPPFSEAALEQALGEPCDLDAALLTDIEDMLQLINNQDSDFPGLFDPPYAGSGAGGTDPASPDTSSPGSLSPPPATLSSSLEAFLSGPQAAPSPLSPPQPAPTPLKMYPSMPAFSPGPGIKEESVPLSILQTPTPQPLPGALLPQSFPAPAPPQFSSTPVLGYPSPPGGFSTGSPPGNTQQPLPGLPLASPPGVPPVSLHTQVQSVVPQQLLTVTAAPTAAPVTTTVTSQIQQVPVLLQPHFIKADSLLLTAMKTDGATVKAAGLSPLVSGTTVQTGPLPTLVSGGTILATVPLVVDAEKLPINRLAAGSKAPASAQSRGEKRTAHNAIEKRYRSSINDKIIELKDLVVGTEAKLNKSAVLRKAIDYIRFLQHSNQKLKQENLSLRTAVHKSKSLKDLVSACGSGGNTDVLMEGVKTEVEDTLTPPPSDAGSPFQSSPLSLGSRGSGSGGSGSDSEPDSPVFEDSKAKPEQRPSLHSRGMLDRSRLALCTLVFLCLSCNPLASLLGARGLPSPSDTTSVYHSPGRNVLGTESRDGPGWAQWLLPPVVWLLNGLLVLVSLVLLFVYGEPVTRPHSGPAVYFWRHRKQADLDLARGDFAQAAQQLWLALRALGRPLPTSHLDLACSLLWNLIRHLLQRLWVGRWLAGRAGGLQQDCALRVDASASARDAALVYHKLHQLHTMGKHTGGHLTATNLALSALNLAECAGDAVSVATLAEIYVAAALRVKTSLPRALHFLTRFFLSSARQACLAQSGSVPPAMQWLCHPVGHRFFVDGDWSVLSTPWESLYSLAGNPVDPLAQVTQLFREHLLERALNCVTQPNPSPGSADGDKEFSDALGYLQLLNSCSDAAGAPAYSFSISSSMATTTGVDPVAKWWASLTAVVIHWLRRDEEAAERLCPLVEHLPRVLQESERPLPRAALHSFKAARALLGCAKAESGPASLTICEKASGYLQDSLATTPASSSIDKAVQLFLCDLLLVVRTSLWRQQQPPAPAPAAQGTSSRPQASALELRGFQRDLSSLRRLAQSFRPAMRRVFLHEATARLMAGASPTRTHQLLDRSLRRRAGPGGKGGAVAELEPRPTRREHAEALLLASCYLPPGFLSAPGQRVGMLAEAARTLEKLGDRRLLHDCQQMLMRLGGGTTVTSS
Procedure, shortened: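 293T cells seeded at 3×10⁶ per dish and transfected next day with flag-SREBP1 or flag-SREBP2 plus HA-ubiquitin. On day 2 medium replaced with DMSO or compound. On day 3 cells lysed in IP buffer and cleared at 12,000 rpm, 4 °C. Supernatant immunoprecipitated overnight at 4 °C with flag antibody or IgG. Ubiquitylated SREBPs detected by Western blot.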

[7] = Cmax in Sprague-Dawley rat at 10 mg/kg, po measured upto 24 hrs by LC-MS/MS analysis; type: ADME, organism-based; set-up: route oral, dose 10 mg/kg, time <=24; settings: in vivo
Procedure, shortened: (§3)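 Six SD rats split into two groups of three, dosed 1 mg/kg IV or 10 mg/kg orally. IV blood drawn at 2, 5, 15, 30 min and 1, 2, 4, 6, 8, 12 h. Oral blood drawn at 5, 15, 30 min and 1, 2, 4, 6, 8, 12, 24 h. Serum drug measured by LC/MS/MS. Parameters are the average of three runs.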

[8] = MRT (0 to infinity) in Sprague-Dawley rat at 10 mg/kg, po measured upto 24 hrs by LC-MS/MS analysis; type: ADME, organism-based; settings: in vivo; procedure, shortened: as §3
[9] = MRT (0 to infinity) in Sprague-Dawley rat at 1 mg/kg, iv measured upto 12 hrs by LC-MS/MS analysis; type: ADME, organism-based; settings: in vivo; procedure, shortened: as §3
[10] = Tmax in Sprague-Dawley rat at 10 mg/kg, po measured upto 24 hrs by LC-MS/MS analysis; type: ADME, organism-based; settings: in vivo; procedure, shortened: as §3
[11] = Toxicity in high fat diet-induced C57BL/6J mouse assessed as change in lung morphology at 170 to 340 mg/kg, po administered for 6 weeks by H and E staining-based assay; type: organism-based; settings: in vivo, 1008 h, dose 170-340 mg/kg; procedure, shortened: as §2
[12] = Toxicity in high fat diet-induced C57BL/6J mouse assessed as change in kidney morphology at 170 to 340 mg/kg, po administered for 6 weeks by H and E staining-based assay; type: organism-based; settings: in vivo, 1008 h, dose 170-340 mg/kg; procedure, shortened: as §2
[13] = tested on: Mus musculus; test: Hypoglycemic activity in high fat diet-induced C57BL/6J mouse assessed as improvement in insulin tolerance at 170 to 340 mg/kg, po administered daily for 6 weeks and measured up to 120 mins by ITT method; type: functional, organism-based; settings: dose 170-340 mg/kg; procedure, shortened: as §2
[14] = tested on: Mus musculus; test: […] activity in high fat diet-induced C57BL/6J mouse assessed as reduction in ACC mRNA level in liver at 170 to 340 mg/kg, po administered daily for 6 weeks by qRT-PCR analysis; type: functional, organism-based; settings: dose 170-340 mg/kg; procedure, shortened: as §2
[15] = tested on: Mus musculus; test: […] activity in high fat diet-induced C57BL/6J mouse assessed as reduction in Fasn mRNA level in liver at 170 to 340 mg/kg, po administered daily for 6 weeks by qRT-PCR analysis; type: functional, organism-based; settings: dose 170-340 mg/kg; procedure, shortened: as §2
[16] = tested on: Mus musculus; test: Hypolipidemic activity in high fat diet-induced C57BL/6J mouse assessed as reduction in cell size of BAT at 170 to 340 mg/kg, po administered daily for 6 weeks by H and E staining based assay; type: functional, organism-based; settings: dose 170-340 mg/kg; procedure, shortened: as §2

Activity [6]: Active
Cmax [7]: 428 ng/mL
MRT inf [8]: 8.03 h
MRT inf [9]: 3.18 h
Tmax [10]: 6.67 h
Compound: COc1ccc2c(c1OCC1CCCCC1)CN1CCc3cc4c(cc3C1C2)OCO4 (stereo unspecified)
Activity [1]: Active
Activity [2]: Active
Activity [3]: Toxic
Activity [4]: Dose-Dependent Effect
Activity [5]: Active
Activity [11]: Non-Toxic
Activity [12]: Non-Toxic
Activity [13]: Active
Activity [14]: Active
Activity [15]: Active
Activity [16]: Active
